Assay results gathered from unrelated publications.
Lines come from different studies, so protocols differ.
Effect on: enzyme activity
Mode: inhibitor
PIK3CD: Phosphatidylinositol 4,5-bisphosphate 3-kinase catalytic subunit delta isoform (PIK3CD, Homo sapiens, UniProt O00329)
KIT: Mast/stem cell growth factor receptor Kit (KIT, Homo sapiens, UniProt P10721)

SMILES	target	technique	IC50 [µM]
CN(C)C(=O)c1cc2cnc(Nc3ccc(-c4ccc5c(=O)cc(N6CCOCC6)oc5c4)cc3)nc2n1C1CCCC1	PIK3CD	radiometric	0.897
O=C1Nc2ccccc2/C1=N\c1ccc(Cl)cc1	PIK3CD	ADP detection	0.765
CN(C)C(=O)c1cc2cnc(Nc3ccc(-c4ccc5c(=O)cc(N6CCNCC6)oc5c4)cc3)nc2n1C1CCCC1	PIK3CD	radiometric	9.5
CN(C)CCNC(=O)c1ccc(-c2nc3ccc4[nH]ncc4c3c3c2CCCC3)cc1	KIT	–	> 1
CN(C)C(=O)c1cc2cnc(Nc3cccc4c(=O)cc(N5CCOCC5)oc34)nc2n1C1CCCC1	PIK3CD	radiometric	> 10
CN(C)CCNC(=O)c1ccc(-c2nc3ccc4[nH]ncc4c3c3c2CCCCC3)c(F)c1	KIT	–	0.249
COc1ccc(-c2cc(=O)c3ccc(Nc4ncc5cc(C(=O)N(C)C)n(C6CCCC6)c5n4)cc3o2)cc1	PIK3CD	radiometric	9.79
Cc1n[nH]c2ccc3nc(-c4ccc(C(=O)NCCN(C)C)cc4F)c4c(c3c12)CCCCC4	KIT	–	0.261
CNC(=O)[C@H](Cc1c[nH]c2ccccc12)NC(=O)[C@@H](CC(=O)NO)CC(C)C	Matrix metalloproteinase-14 (MMP14, Homo sapiens, UniProt P50281)	–	0.00137
C=CCN1C(=O)C(=Nc2cccc(C)c2)c2ccccc21	PIK3CD	ADP detection	0.0812
CN(C)C(=O)c1cc2cnc(Nc3ccc(-c4cccc5c(=O)cc(N6CCNCC6)oc45)cc3)nc2n1C1CCCC1	PIK3CD	radiometric	2.3
CCc1nc(C(N)=O)c(Nc2ccc(N3CCC(N4CCN(C)CC4)CC3)c(OC)c2)nc1NC1CCOCC1	KIT	–	0.15
Cc1cccc(N=C2C(=O)Nc3ccccc32)c1	PIK3CD	ADP detection	0.0889
CN(C)C(=O)c1cc2cnc(Nc3cc(C(F)(F)F)c(-c4cccc5c(=O)cc(N6CCOCC6)oc45)cn3)nc2n1C1CCCC1	PIK3CD	radiometric	0.095
O=C1C(=Nc2ccc(Cl)cc2)c2ccccc2N1Cc1ccc([N+](=O)[O-])cc1	PIK3CD	ADP detection	0.0305
Cc1n[nH]c2ccc3nc(-c4ccc(C(=O)NCCN(C)C)cc4)c4c(c3c12)CCCC4	KIT	–	0.208
CC(C)c1cccc(C(C)C)c1N=C1C(=O)N(Cc2cccc(Cl)c2)c2ccccc21	PIK3CD	ADP detection	0.238
COc1c(Cl)cccc1Nc1c(-c2ccncc2OC[C@@H]2COCCO2)[nH]c2c1C(=O)NCC2	Receptor tyrosine-protein kinase erbB-4 (ERBB4, Homo sapiens, UniProt Q15303)	TR-FRET	0.0139
O=C1Nc2ccccc2C1=Nc1cccc(Cl)c1	PIK3CD	ADP detection	0.0837
O=C1Nc2ccc(I)cc2/C1=C/c1cc(Br)c(O)c(Br)c1	Casein kinase II subunit alpha (CSNK2A1, Homo sapiens, UniProt P68400)	–	0.319
